IDE inh: inhibits human insulin-degrading enzyme in HEK cells; hit rate 0.41% among 320,000; inhibition, % at 5.59 µM; FAbetaB cleavage, fluorescence polarization; P14735;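 active = percent inhibition above the average of all tested compounds plus 3 SD, set per screening campaign, cut at about 16% in these data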;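 also: IDE supplied by intact live HEK cells; FP after avidin binding of uncleaved biotin substrate so inhibition keeps polarization high; 0% = DMSO wells and 100% = 60 µM reference IDE inhibitor Ii1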
IDE act: boosts human insulin-degrading enzyme activity in HEK cells; P14735; FAbeta-B cleavage, fluorescence polarization; 0% vehicle, 100% cell-free pure enzyme wells; activation, % at 5.96 µM; hit rate 0.073% among 340,000; AID 493087;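 active = activation above the mean of all tested compounds plus 3 SD, set per screening campaign, cut at about 17% in these data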
ASAP1 GAP inh: inhibitors of human ASAP1 ArfGAP activity | inhibition, % at 16.5 µM | ASAP1-stimulated ARF1 GTP hydrolysis, GDP FP detection | AID 624377 | hit rate 0.19% among 360,000; in the data active = inhibition above about 25%;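 also: 0% = vehicle with enzyme and substrate and 100% = no enzyme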
Target sequence (Q9ULH1 325-724 limits assumed): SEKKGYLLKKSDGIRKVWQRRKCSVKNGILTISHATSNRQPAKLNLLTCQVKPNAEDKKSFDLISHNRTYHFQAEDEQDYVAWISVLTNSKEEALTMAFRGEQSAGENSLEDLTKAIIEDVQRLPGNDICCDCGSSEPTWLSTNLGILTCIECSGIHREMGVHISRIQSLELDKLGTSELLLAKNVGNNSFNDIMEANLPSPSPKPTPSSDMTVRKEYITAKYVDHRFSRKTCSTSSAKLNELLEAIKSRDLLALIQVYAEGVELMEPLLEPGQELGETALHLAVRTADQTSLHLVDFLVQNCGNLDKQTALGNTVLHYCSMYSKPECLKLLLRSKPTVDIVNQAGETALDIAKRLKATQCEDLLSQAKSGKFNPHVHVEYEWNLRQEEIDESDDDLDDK
PREPL inh: inhibitors of human prolyl oligopeptidase-like enzyme PREPL | Q4J6C6 | recombinant PREPL, fluorescence polarization activity-based probe | inhibition, % at 5.96 µM | hit rate 0.68% among 320,000 | AID 2751; in the data active = inhibition above about 43%;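 also: 0% = enzyme with DMSO and 100% = wells lacking enzyme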
ARFGAP1 inhibitor: inhibits rat ARF GTPase activating protein 1; Q62848; Arfgap1-stimulated ARF1 GTP hydrolysis, GDP FP detection; inhibition, % at 16.5 µM; hit rate 0.26% among 360,000;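 active = inhibition above a per-plate limit, mean inhibition of low control wells plus 3 SD, cut at about 25% in these data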;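 also: 0% = DMSO wells with enzyme and 100% = wells lacking Arfgap1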
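Repeats: one replicate per compound; assay system: rat Arfgap1 catalytic domain, aa 1-136; times: enzyme reaction 120 min at 25 °C after 20 min preincubation; detection: FP of antibody-bound GDP Alexa 633 tracer, ex 620/em 688 nm; benchmarks: high control wells lacking Arfgap1, low control full reaction with DMSO; reagent: human ARF1(Δ1-17)-GTP substrate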
IDE inh confirm: confirmation of human insulin-degrading enzyme inhibitors in cells | hit rate 51% among 1,200 | AID 435028 | HEK cells, FAbetaB cleavage, fluorescence polarization | inhibition, % at 5.59 µM | shares compounds with IDE inh;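 active = mean inhibition across triplicate wells above the cutoff set by the earlier primary insulin-degrading enzyme screen, cut at about 16% in these data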;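 also: 0% = DMSO wells and 100% = 60 µM reference IDE inhibitor Ii1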
HEK cytotox: counter-screen for IDE inhibitors: cytotoxicity in HEK cells; hit rate 28% among 1,200; inhibition, % at 5.59 µM; HEK293 cytotoxicity, ATP luminescence; shares compounds with IDE inh; in the data active = inhibition above about 22%;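 also: 0% = vehicle wells and 100% = reference cytotoxic drug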
The depositor's hits bear a star; . = no result shown. This is a sample that favours compounds with a hit; in the whole collection about 1.2% have one here.

SMILES	IDE inh	IDE act	ASAP1 GAP inh	PREPL inh	ARFGAP1 inhibitor	IDE inh confirm	HEK cytotox
O=C(COC(=O)CN1C(=O)NC2(CCCC2)C1=O)NCc1ccc(Cl)cc1Cl	4	3	16	-3	-4	.	.
CCOC(=O)C1CCCN(C2=NC(=O)/C(=C/c3ccc(O)c(OCC)c3)S2)C1 (configuration not stated)	23*	-25	8	8	14	72*	11
CC(/C=C/c1ccccc1)=N/NC(=O)CNC(=O)c1ccccc1F	3	4	3	8	0	.	.
COc1ccc(C2CC(c3cccs3)=NN2c2ccc(C=O)cc2)cc1 (configuration not stated)	30*	.	-17	11	-1	19*	14
COc1cccc(/C=C2\SC(=O)N(CCC(=O)N3CCC(C(=O)O)CC3)C2=O)c1	1	4	1	8	-6	.	.
N#C/C(=C\c1ccc(N2CCOCC2)o1)C(=O)NCCc1ccccc1	72*	-140	15	27	-1	78*	8
Cc1ccc(-n2sc3ccccc3c2=O)cc1S(=O)(=O)N1CCCCC1	83*	-30	5	8	-4	25*	20
O=C(N/N=C/c1ccc([N+](=O)[O-])cc1)c1ccccc1OCc1ccccc1	-6	-1	-12	10	3	.	.
Cn1c(SCc2nc3ccccc3[nH]2)nnc1-c1ccccn1	8	6	-3	2	-3	.	.
O=C1/C(=C\c2c(NCCOCCO)nc3ccccn3c2=O)SC(=S)N1Cc1ccco1	99*	-69	2	-58	-2	80*	15
C[C@@H]1CN([C@H](C)CO)C(=O)CCCn2cc(nn2)CO[C@H]1CN(C)C(=O)Nc1ccc(-c2cccs2)cc1	.	.	-3	.	-4	.	.
Cc1cccc(Nc2cnn(C34CC5CC(CC(CC(=O)O)(C5)C3)C4)c(=O)c2Cl)c1	21*	-13	-4	4	12	12	6
CC(=O)COc1ccc2cc(-c3ccccc3)c(=O)oc2c1	-3	-2	1	-6	-7	.	.
O=C(Nc1nc(-c2ccc(S(=O)(=O)N3CCOCC3)cc2)cs1)c1ccccc1	22*	-7	-6	-4	5	3	72*
CS(=O)(=O)c1ccccc1C(=O)Nc1ccc(-c2nc3ccccc3[nH]2)cc1	3	2	-2	6	13	.	.
N#CC1=C(S)N=C(N)C(c2nc(-c3ccccc3)cs2)C12CCCC2 (configuration not stated)	20*	-10	1	-7	2	9	6
COc1ccc(C2CC(=O)C(c3cccc(C)c3)=CN2Cc2ccccc2)cc1 (configuration not stated)	.	.	14	.	-1	.	.
O=C(NC(=O)c1cccc(F)c1)OC[C@@H]1CCCN2CCCC[C@H]12	-3	7	-2	4	-1	.	.
O=C(Nc1ccc(N2CCN(c3ccc(C(F)(F)F)cn3)CC2)nc1)c1cccs1	17*	-19	3	10	1	7	31*
Cc1occc1C(=O)N/N=C/c1ccc(-c2ccccc2)cc1	16*	-8	-11	-14	-13	0	65*
Cc1ccc2[nH]c3c(N4CCOCC4)ncnc3c2c1	29*	-11	-6	13	5	9	21
Clc1ccc2nc(CN3CCCCC3)cn2c1	-2	3	5	-3	8	.	.
Fc1ccc2[nH]c3c(NCCN4CCOCC4)ncnc3c2c1	3	-1	.	4	.	.	.
COc1cc(/C=N/NC(=O)c2ccc(-c3ccccc3)cc2)cc(OC)c1OC	21*	-20	-19	11	10	10	11
CCN(C(=O)Cn1cnc2cc([N+](=O)[O-])ccc2c1=O)C1CCS(=O)(=O)C1 (configuration not stated)	4	6	6	12	-1	.	.
Cc1ccc(-c2nc3ccccc3[nH]2)cc1NC(=S)NC(=O)c1ccccc1Br	18*	-16	6	-20	11	14	31*
CC(C)c1ccc(NC(=O)CSc2nnc(-c3ccccn3)n2C)cc1	19*	-18	-10	-14	1	11	4
C=CCn1c(SCC(=O)N2CCN(C(=O)c3ccco3)CC2)nc2sc(CC)cc2c1=O	21*	-14	13	-15	3	10	8
CC(=O)NC(c1cccs1)c1cc(Cl)c2ccccc2c1O (configuration not stated)	19*	4	12	11	4	8	9
Cc1onc(-c2c(F)cccc2Cl)c1C(=O)NCCc1ccncc1	2	4	-3	-4	4	.	.

Assay outcomes from PubChem.
